# Published values from different studies.
# Lines come from different studies, so protocols differ.
# PIK3C2A: Phosphatidylinositol 4-phosphate 3-kinase C2 domain-containing subunit alpha (PIK3C2A, Homo sapiens, UniProt O00443)
# PAK5: Serine/threonine-protein kinase PAK 5 (PAK5, Homo sapiens, UniProt Q9P286)
SMILES,target,assay,test system,conditions,measurement,result
Cn1cc(-c2cccc(N3CCc4c(sc5c4CC(C)(C)C5)C3=O)c2CO)cc(Nc2ccncn2)c1=O,PIK3C2A,"enzyme activity, inhibitor",,1 µM,inhibition,0%
CCN(CC)CCCC[C@H](NC(=O)[C@H](CC(C)C)NC(=O)[C@H](C)NC(=O)[C@H](Cc1ccccc1)NC(=O)c1ccc(C(C)(C)C)cc1)C(=O)N[C@@H](CO)C(=O)OC,"Bromodomain-containing protein 1, bromodomain (BRD1, Homo sapiens, UniProt O95696)","thermal stability, DSF",,25 µM,ΔTm,0.49 °C
C#Cc1n[nH]c2c(-c3cn([C@@H](C)c4ccccn4)c(=O)[nH]c3=O)cc(F)cc12,PAK5,"enzyme activity, inhibitor",,0.1 µM,inhibition,5.1%
Cc1nn(C)cc1-c1nc2c(N3CCN(Cc4ccc(Cl)cc4)CC3)c(Cl)cnc2[nH]1,"Rhodopsin kinase GRK1 (GRK1, Homo sapiens, UniProt Q15835)","binding, competition with immobilised ligand",,1 µM,remaining binding,100%
COc1ncccc1-c1cnn2ccc(N3CCN(C(=O)OC(C)C)CC3)nc12,"Mitogen-activated protein kinase kinase kinase 13 (MAP3K13, Homo sapiens, UniProt O43283)","binding, competition with immobilised ligand",,1 µM,remaining binding,98%
COc1cc(Nc2ncc(F)c(Nc3ccc4c(n3)NC(=O)C(C)(C)O4)n2)cc(OC)c1OC,"Serine/threonine-protein kinase TAO2 (TAOK2, Homo sapiens, UniProt Q9UL54)",binding,,10 µM,inhibition,88%
CCCCCc1cc(O)c(C/C=C(\C)CCC=C(C)C)c(O)c1,"Polyunsaturated fatty acid lipoxygenase ALOX12 (ALOX12, Homo sapiens, UniProt P18054)","enzyme activity in cells, inhibitor",PMNL,10 µM,remaining activity,152%
C#Cc1n[nH]c2c(-c3cn([C@@H](C)c4ccccc4)c(=O)[nH]c3=O)cc(F)cc12,PAK5,"enzyme activity, inhibitor",,0.1 µM,inhibition,4.5%
O=C(Nc1cccnn1)N1CCN([C@@H]2CCOc3cc(C(F)(F)F)ccc32)CC1,"Apelin receptor (APLNR, Homo sapiens, UniProt P35414)",ligand displacement,,20 µM,inhibition,-1%
Cn1cc(-c2cc(F)cc(N3CCn4c(cc5c4CCCC5)C3=O)c2CO)cc(Nc2ccc(N3CCN(C4COC4)CC3)cn2)c1=O,PIK3C2A,"enzyme activity, inhibitor",,0.1 µM,inhibition,-2%
Nc1ncc(-c2nc(N3CCOCC3)nc(N3CCOCC3)n2)c(C(F)F)n1,"Serine/threonine-protein kinase RIO2 (RIOK2, Homo sapiens, UniProt Q9BVS4)","binding, competition with immobilised ligand",,10 µM,remaining binding,51%
